The results in this text go back to the RNAGym collection of RNA variant scans (doi:10.1126/science.aae0568).

Variants at the floor of the assay were thinned out.

The chains are these.
B1: tRNA (parent)
chain: GUUCCGUUGGCGUAAUGGUAACGCGUCUCCCUCCUAAGGAGAAGACUGCGGGUUCGAGUCCCGUACGGAACG

In this data set the parent is B1. The data set is described as follows: yeast fitness relative to wild type (ratio to wild type); higher = fitter; tRNA-Arg(CCU), competitive growth, 37 C, YPD. Summed up:
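Variants of the tRNA-Arg(CCU) gene were chemically synthesised with a 3% per-site mutation rate across 69 sites and placed at the native genomic locus in Saccharomyces cerevisiae. Six parallel replicates of the pooled strains were competed in YPD at 37°C for 24 hours, and gene amplicons from the start and end populations were read by 100-nucleotide paired-end sequencing. Darwinian fitness relative to wild type was derived from changes in genotype frequencies. Genotypes required ≥ 100 starting reads, and estimates < 0.5 were set to 0.5.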
As to U2A C66A, the yeast fitness amounted to 0.704. U2A C31G C49U G51A G63A: the yeast fitness is no more than 0.5.

As to U2A C31G U32G, the yeast fitness turned out to be 0.526.

As to U2A U16A C49A G50A G68C, the yeast fitness is no more than 0.5. To U2A C5G C11G A20G belongs no more than 0.5; to U2A U16A G56C A57G C62U, no more than 0.5. As to U2A U3A U59G, the yeast fitness was no more than 0.5.

Turning to U2A U3A U26A A57U C62G C66U, the yeast fitness is no more than 0.5. U2A C11U C29G A37C A42U A57G G67A: the yeast fitness was no more than 0.5. To U2A C5G C24U C30G A70C belongs 0.54; to U2A G9A C33U G38C A40U A42C, no more than 0.5; to U2A U13A A14C C33U G52C, no more than 0.5. On to U2A C31G G39C C49U C60G, for which the yeast fitness was no more than 0.5.

For the variant U2A G6C C33U A40G, the yeast fitness is 0.547. Regarding U2A U8A C29G C60U C62A, the yeast fitness was no more than 0.5. Take U2A G6A A36C: the yeast fitness is 0.666. Regarding U2A G18A G44C, the yeast fitness was no more than 0.5. Take U2A G39A G48C: the yeast fitness was no more than 0.5. As for U2A C11U A14U U19G, the figure is no more than 0.5; as for U2A C24U A42C C62G, no more than 0.5; as for U2A C46G, 0.829. For the variant U2A U19A, the yeast fitness was found to be 0.931. In the case of U2A C5A C33U A57G C66G, the yeast fitness was no more than 0.5. Consider U2A G10C, for which the yeast fitness was 0.673. For U2A U26G, the yeast fitness was 0.821. To U2A U26C belongs 0.934. As to U2A U16G G23C C31U A36U U59A, the yeast fitness is no more than 0.5. On to U2A C11G U54C C61G, for which the yeast fitness is no more than 0.5. On to U2A U3A A45G C49U, for which the yeast fitness stood at 0.609. In the case of U2A C33A C55A G63A, the yeast fitness turned out to be 0.513. To U2A G6A A40U C46A belongs 0.596. For U2A G9A U13A U35G A70C, the yeast fitness is no more than 0.5.

In the case of U2A G12C C29U G51A G56A A57G G63C, the yeast fitness was no more than 0.5. On to U2A G41C, for which the yeast fitness worked out at 0.757. Take U2A U16C C30A A69C: the yeast fitness worked out at 0.544. In the case of U2A U16G A42G A43U C46U C62U, the yeast fitness is no more than 0.5. Turning to U2A G9A C34U C49G G52C C55U C62G, the yeast fitness is no more than 0.5.

For the variant U2A U16C, the yeast fitness stood at 0.88. Consider U2A U16A, for which the yeast fitness came out at 0.989. Take U2A G9C U16G C24U G68C: the yeast fitness was no more than 0.5. Regarding U2A C11U G23C C27A G50U, the yeast fitness is no more than 0.5. Turning to U2A C5U C29G A37U, the yeast fitness was determined as 0.512.

For the variant U2A C5U G23A A37G A69G A70U, the yeast fitness stood at 0.845. As for U2A C5A G50A, the figure is no more than 0.5; as for U2A C34G A40C C46G, 0.516. For U2A G9C G17A C60G, the yeast fitness amounted to 0.572. As for U2A C22A C49G, the yeast fitness was no more than 0.5.

For the variant U2A U19A A20C U26A, the yeast fitness turned out to be 0.578. Consider U2A U16A C31G, for which the yeast fitness worked out at 0.875. Turning to U2A U7C G25A A36U, the yeast fitness is no more than 0.5. With U2A C5U G48A, the yeast fitness was found to be 0.611. U2A C29U: the yeast fitness was 0.884. Turning to U2A C11U G48C, the yeast fitness was no more than 0.5. For the variant U2A G18A C22A C24G A43G C49G, the yeast fitness is 0.634. Take U2A C46G C61U: the yeast fitness stood at 0.804. On to U2A C11G C49A A70G, for which the yeast fitness was no more than 0.5. Take U2A C11A C31U: the yeast fitness was no more than 0.5. Regarding U2A U7A C27U C46G, the yeast fitness was no more than 0.5. Regarding U2A U13A C29U U35A C60U, the yeast fitness is no more than 0.5.

Take U2A G25A C31G G39C C49U C60G: the yeast fitness was no more than 0.5. As for U2A C31A A69U, the yeast fitness amounted to 0.604. With U2A C11G G17A A20U C33G G38C A70G, the yeast fitness is no more than 0.5.

For the variant U2A C29A A45U G67C, the yeast fitness is no more than 0.5.

Regarding U2A C5U U47A G52A, the yeast fitness is no more than 0.5. As for U2A C24G G63C G67C A69U, the figure is no more than 0.5; as for U2A G6A C11G U28G C34G G44C C61G, no more than 0.5; as for U2A C4U U28A C30U C60G C66G, no more than 0.5.

With U2A C24U C30U C34U G52A C66G, the yeast fitness is no more than 0.5. To U2A C49U A57U belongs no more than 0.5; to U2A C33G C46A C66A, no more than 0.5; to U2A G12A C30A A43U C60A G67A, no more than 0.5. U2A G68U: the yeast fitness was 0.773. With U2A G39C, the yeast fitness is 0.75. U2A C60G G63C: the yeast fitness was no more than 0.5.

Consider U2A G9C U16G U32G G52A G63C C66U, for which the yeast fitness was no more than 0.5. Take U2A U7C G25A A36U C62U G67A: the yeast fitness is no more than 0.5. As for U2A G25A A69G, the yeast fitness amounted to 0.576. On to U2A G6A U7C A15C C29G C33U, for which the yeast fitness is no more than 0.5.

U2A U16C G68A: the yeast fitness is no more than 0.5.

Consider U2A U3C G6A G39A, for which the yeast fitness is no more than 0.5. In the case of U2A C5U C24U U54C G58A, the yeast fitness came to 0.569. To U2A G6A C11G C49U G58C A69U belongs no more than 0.5; to U2A C24G G25A C61G G67C G68A, no more than 0.5; to U2A U3C G6A C66G, no more than 0.5. For U2A C27A, the yeast fitness worked out at 0.894. Consider U2A C27U, for which the yeast fitness stood at 0.982.

As to U2A G18A C24A U28A U32C C60A, the yeast fitness was no more than 0.5.

On to U2A G67A, for which the yeast fitness turned out to be 0.844. Take U2A G67C: the yeast fitness turned out to be 0.792. For U2A G12A A20G U26C C31G C33U A42U, the yeast fitness is no more than 0.5.

For the variant U2A U3A G39A A42C, the yeast fitness is no more than 0.5. To U2A G17C A57C G63C C66U belongs no more than 0.5; to U2A U16G C27G C49G G67U, no more than 0.5. For U2A C5G C11G A14U A15U U16C C29U, the yeast fitness was no more than 0.5. As to U2A C33G A36C, the yeast fitness was no more than 0.5. As for U2A C24A C30U, the yeast fitness was no more than 0.5. As for U2A C5G C24U C30G, the yeast fitness is no more than 0.5. Consider U2A C11G U28A A65G, for which the yeast fitness is no more than 0.5. As for U2A U8G C33G G38A, the yeast fitness was no more than 0.5. Take U2A C31U U35C A45U: the yeast fitness is no more than 0.5.

For the variant U2A C11G G25A A40U C49A C55U, the yeast fitness was no more than 0.5. Turning to U2A C5G C31U C66U, the yeast fitness was no more than 0.5. In the case of U2A G18C G23A G25C A37G A43C C55G G68A, the yeast fitness amounted to 0.558. On to U2A U16A U19A C46U, for which the yeast fitness is 0.714.

Turning to U2A C24G A42U, the yeast fitness worked out at 0.812.

Turning to U2A G48A C60U A69U, the yeast fitness is no more than 0.5. U2A G6A U7C G25A A36U C60A C62G: the yeast fitness is no more than 0.5. As for U2A G6C U16C C24U A36G, the yeast fitness is no more than 0.5.

As to U2A G12C C29U C33G, the yeast fitness is no more than 0.5. With U2A U16C C30A G67C, the yeast fitness is 0.557.

Take U2A G23A C29G G58C C60U C66G: the yeast fitness is no more than 0.5. U2A U16C C30A: the yeast fitness was found to be 0.558. Turning to U2A C11U U19G, the yeast fitness amounted to 0.647. Consider U2A C11G A21G A37G, for which the yeast fitness is no more than 0.5. As for U2A C11G, the figure is 0.647; as for U2A C11A, 0.614.

With U2A G48C A65C, the yeast fitness is 0.593. As to U2A C5U C24U C34U A40C, the yeast fitness was no more than 0.5. As to U2A C5A, the yeast fitness stood at 0.611. Consider U2A U3G C11A U16C C22G A57C C62A, for which the yeast fitness amounted to 0.572. On to U2A U3C U26C U35A C62A, for which the yeast fitness was no more than 0.5. As for U2A C22G G25C C61U, the yeast fitness is no more than 0.5.

For the variant U2A C22G G25C C61G, the yeast fitness was 0.703. As for U2A G6A C11G C49U A65U, the figure is no more than 0.5; as for U2A G9A A45C, 0.682; as for U2A G58C C66U, 0.702. On to U2A C5U A21U C30G A70U, for which the yeast fitness is no more than 0.5. To U2A C34U belongs 0.743; to U2A G52C, 0.65. Regarding U2A G23A C29G A45U C60G C61U A69G, the yeast fitness is no more than 0.5.

Consider U2A G6A U16C C24U G38C A65C, for which the yeast fitness is no more than 0.5.

As for U2A G12A A21C G48C, the yeast fitness is no more than 0.5.

Regarding U2A C11G A21G, the yeast fitness came to 0.567. As for U2A C11G U47A G48A C66U A70U, the figure is no more than 0.5; as for U2A G6A C11G C49U G58C, no more than 0.5; as for U2A G10C C27A A37U C49A G56A, no more than 0.5.

With U2A C30A C61U, the yeast fitness is no more than 0.5. As for U2A U7A U32A, the yeast fitness is no more than 0.5. As to U2A C46A A70C, the yeast fitness stood at 0.705. With U2A C5G C66U, the yeast fitness is 0.657.

For the variant U2A G6C U16C C24U, the yeast fitness was 0.523.

U2A G17C C46G C66A A70C: the yeast fitness was determined as 0.605. Turning to U2A C5G A14U U19A G23C C29A C66A, the yeast fitness is no more than 0.5. As for U2A G9A A37G A65C, the yeast fitness is no more than 0.5. Consider U2A C29A A45U, for which the yeast fitness is 0.542. Regarding U2A C66U A70C, the yeast fitness was found to be 0.641.

Regarding U2A G9A C11U A40U A42C A45G G50C C61U C66U, the yeast fitness is no more than 0.5. As for U2A C49A, the figure is 0.637; as for U2A C49G, 0.812. For the variant U2A G9C, the yeast fitness was 0.716. On to U2A C24A A42U, for which the yeast fitness was no more than 0.5. U2A C24A A36G A45G: the yeast fitness was no more than 0.5. Take U2A C11A A14G C29U A65C: the yeast fitness worked out at 0.568. Take U2A C27U C34A: the yeast fitness is no more than 0.5.

With U2A G6A C11G C49U G58C G68U, the yeast fitness was no more than 0.5. As to U2A C46G C49U, the yeast fitness was found to be 0.686. With U2A G9C A14C C34U A65U, the yeast fitness was no more than 0.5.

Turning to U2A G12A, the yeast fitness stood at 0.886.

For U2A C66U G67A, the yeast fitness came to 0.601. To U2A C5G A14G C30G C46U C66A A70U belongs no more than 0.5; to U2A C5U G23A A37G, 0.689. U2A C22U U32A A65G: the yeast fitness is no more than 0.5. As for U2A C60A, the figure is 0.645. To U2A C27G A37C C55U C62G C66G belongs no more than 0.5; to U2A C11G C61A, no more than 0.5. As to U2A C29A C30U C46U G58C, the yeast fitness was no more than 0.5. Take U2A G23C G58A: the yeast fitness was no more than 0.5.
